Numbered stars: 1 amine (or outer) side, 2 acyl side, 3 side chain; on linkers, the order of the positions; unused ones are H or OH. Bridge positions count the residues as written; N and C are the ends. Square brackets hold non-standard residues; d marks the D form. Peptide text beside a SMILES is read from it. * marks the point of attachment. Tic(7-O(CH2)6CO) = O=C([C@@H]1Cc2ccc(OCCCCCCC(=O)[*:3])cc2CN1[*:1])[*:2]; X1 = CCCC(N[*:1])C(=O)C(=O)[*:2]; Chg = N[C@H](C(=O)O)C1CCCCC1; Phg = N[C@H](C(=O)O)c1ccccc1; OtBu = CC(C)(C)O*
Key:
[1] = target: NS3 (Hepatitis C virus, UniProt A3EZJ3); assay: Inhibition of HCV NS3 protease; set-up: species or system Hepacivirus hominis
Chain of NS3 (A3EZJ3 whole entry): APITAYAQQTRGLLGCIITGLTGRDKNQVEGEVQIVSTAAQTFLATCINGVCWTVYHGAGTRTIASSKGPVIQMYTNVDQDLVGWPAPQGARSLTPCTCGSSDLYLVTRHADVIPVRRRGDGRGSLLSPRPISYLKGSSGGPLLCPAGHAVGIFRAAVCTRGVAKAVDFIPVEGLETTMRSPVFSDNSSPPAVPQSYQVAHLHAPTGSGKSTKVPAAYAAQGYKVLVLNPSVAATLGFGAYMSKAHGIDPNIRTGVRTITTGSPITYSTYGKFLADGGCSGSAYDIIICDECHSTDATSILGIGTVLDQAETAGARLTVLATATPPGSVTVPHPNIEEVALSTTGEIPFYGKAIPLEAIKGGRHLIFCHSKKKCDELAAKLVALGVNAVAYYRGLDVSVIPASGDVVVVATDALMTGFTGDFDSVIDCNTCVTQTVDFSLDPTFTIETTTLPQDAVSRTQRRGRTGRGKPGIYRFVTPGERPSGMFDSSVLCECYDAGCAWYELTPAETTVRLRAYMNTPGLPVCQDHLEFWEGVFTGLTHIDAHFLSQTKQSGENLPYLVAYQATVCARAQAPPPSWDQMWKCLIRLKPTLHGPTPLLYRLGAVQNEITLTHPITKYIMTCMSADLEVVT
Outline: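 Continuous spectrophotometric assay with NS4A-tethered single-chain NS3 serine protease, following cleavage of chromogenic ester substrates. Inhibition constants (Ki*) were determined. Compounds were tested as a mixture of two P1 diastereomers because pure P1 isomers racemized extensively under the assay conditions.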

[2] = AUC in rat administered sc; assay type: ADME, organism-based; details: plasma
[3] = AUC in rat administered po; assay type: ADME, organism-based; details: plasma
[4] = Oral bioavailability in rat; assay type: ADME, organism-based; details: in vivo

| Ki [1] [nM] | AUC [2] [µM·h] | AUC [3] [µM·h] | bioavailability [4] [%] | Compound |
| --- | --- | --- | --- | --- |
| 15 |  |  |  | CCCC(NC(=O)[C@@H]1Cc2ccc3cc2CN1C(=O)[C@H](C1CCCCC1)NC(=O)CCCCCCO3)C(=O)C(=O)NCC(=O)N[C@H](C(=O)O)c1ccccc1 (stereo not given in full) ([Chg][Tic(7-O(CH2)6CO)][X1]G[Phg]-OH; lactam N-2) |
| 1700 |  |  |  | CCCC(NC(=O)[C@@H]1Cc2ccc3cc2CN1C(=O)[C@H](C1CCCCC1)NC(=O)CCCCCCO3)C(=O)C(=O)NCC(=O)OCc1ccccc1 (stereo not given in full) |
| 21 | 5.5 | 0.27 | < 10 | CCCC(NC(=O)[C@@H]1Cc2ccc3cc2CN1C(=O)[C@H](C1CCCCC1)NC(=O)CCCCCCO3)C(=O)C(=O)NCC(=O)N[C@H](C(=O)N(C)C)c1ccccc1 (stereo not given in full) ([Chg][Tic(7-O(CH2)6CO)][X1]G[Phg]-NMe2; lactam N-2) |
| 3000 |  |  |  | CCCC(NC(=O)[C@@H]1Cc2ccc3cc2CN1C(=O)[C@H](C1CCCCC1)NC(=O)CCCCCCO3)C(=O)C(=O)NCC(=O)O (stereo not given in full) |
| 260 |  |  |  | CCCC(NC(=O)[C@@H]1Cc2ccc3cc2CN1C(=O)[C@H](C1CCCCC1)NC(=O)CCCCCCO3)C(=O)C(=O)NCC(=O)N[C@H](C(=O)OC(C)(C)C)c1ccccc1 (stereo not given in full) ([Chg][Tic(7-O(CH2)6CO)][X1]G[Phg]-OtBu; lactam N-2) |
| 2000 |  |  |  | CCCC(NC(=O)[C@@H]1Cc2ccc3cc2CN1C(=O)[C@H](C1CCCCC1)NC(=O)CCCCCCO3)C(=O)C(=O)NCC(=O)NCc1ccccc1 (stereo not given in full) |
| 2100 |  |  |  | CCCC(NC(=O)[C@@H]1Cc2ccc3cc2CN1C(=O)[C@H](C1CCCCC1)NC(=O)CCCCCCO3)C(=O)C(N)=O (stereo not given in full) |

Source: ChEMBL document CHEMBL1147731, “Potent 7-hydroxy-1,2,3,4-tetrahydroisoquinoline-3-carboxylic acid-based macrocyclic inhibitors of hepatitis C virus NS3 protease” (J Med Chem, 2006)
